# This is a sample that favours compounds with a hit; in the whole collection about 1.5% have one here.
# bCat nuc transl = modulators of beta-catenin nuclear translocation. HeLa beta-catenin nuclear translocation, immunofluorescence imaging. nuclear translocation activity, % at 5 µM. hit rate 0.3% among 190,000. AID 1665;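 active = nuclear translocation activity above 50% at 5 µM, with a well cell count of 50 or more; inconclusive = wells under 50 cells across six images, flagged as toxic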;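 also: per-cell ratio of nuclear to cytoplasmic median beta-catenin stain intensity; plate controls were DMSO negative control for no effect and GSK-3 inhibitor IX positive control for full effect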
#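 Test system: human HeLa cells, endogenous beta-catenin. Times: 24 h compound exposure, 37°C. Measured by: beta-catenin immunofluorescence imaging with DAPI.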
# MT stabilizer = microtubule stabilizers in HeLa cells; HeLa tubulin immunostaining HCS, 24 h; share of cells brighter than vehicle mean+2SD; % tubulin-high responders, % at 10 µM; hit rate 0.83% among 200,000; AID 2205;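 active = plate Z-score above 3 for both tubulin-high and condensed-nucleus cell shares, with cell loss under 80%, at 10 µM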;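 also: anti alpha tubulin signal scored within the nucleus-defined area of each cell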
# Rad51 HR inh = Rad51 (human) homologous recombination inhibition; hRad51 DNA strand exchange, fluorescence dequenching; AID 1385; Q06609; inhibition, % at 10 µM; hit rate 0.085% among 200,000;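 active = inhibition above 40% at the single screening dose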;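 also: 0% = DMSO control wells and 100% = blanks with heterologous ssDNA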
# Target sequence (Q06609 whole entry, looked up): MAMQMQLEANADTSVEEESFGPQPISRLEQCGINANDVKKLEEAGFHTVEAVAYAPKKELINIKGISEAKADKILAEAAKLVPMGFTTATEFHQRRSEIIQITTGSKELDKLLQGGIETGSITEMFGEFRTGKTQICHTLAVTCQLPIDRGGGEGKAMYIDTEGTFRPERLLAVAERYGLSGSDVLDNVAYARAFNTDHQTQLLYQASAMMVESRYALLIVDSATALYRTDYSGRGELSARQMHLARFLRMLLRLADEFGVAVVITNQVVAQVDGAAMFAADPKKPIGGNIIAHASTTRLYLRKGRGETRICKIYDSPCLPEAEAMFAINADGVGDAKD
#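 Material: Human Rad51 nucleoprotein filaments preassembled on unlabelled ssDNA | Also added: Labelled 47-mer dsDNA for strand exchange | Dosing: Single dose, 10 µM final compound | Schedule: 30-min compound preincubation and 15-min exchange, both room temperature | Technique: Fluorescence dequenching at 485/520 nm | Measure: Percent inhibition relative to plate controls and blanks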
# Dynein transport = dynein cargo transport inhibition; AID 1381; 3617.4 mouse cells, GR-EGFP nuclear translocation imaging; test concentration mostly 20 µM; stimulated with dexamethasone, 1 µM; hits give low values; z-score, hits read low; hit rate 0.47% among 220,000;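 active = plate z-score of nuclear minus cytoplasmic receptor signal below a set negative limit, without overly bright fluorescence or cell loss, cut at about -3.5 in these data, passing the limit was not always enough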;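 also: z-score of nuclear minus cytoplasmic ring GR-EGFP intensity difference per well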
#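 medium = tetracycline-free induction medium containing charcoal-stripped FBS | also added = 1.0 µM final dexamethasone stimulus | schedule = 48 h induction, 1 h compound, 30 min dex at 37 °C | technique = fixed, Hoechst-stained cells imaged at 10x for EGFP | measure = GR-EGFP nuclear translocation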
# TbHK1 inh = T. brucei hexokinase 1 inhibition | recombinant TbHK1, G6PDH-coupled NADH A340 | inhibition, % at 10 µM | hit rate 0.11% among 220,000 | AID 1430;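 active = inhibition of 50% or more in the single-dose primary screen; inactive = inhibition below 50%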
# Dynein inh conf = dynein cargo transport inhibition, confirmation | shares compounds with Dynein transport | 3617.4 GR-EGFP nuclear translocation imaging, dexamethasone-induced | calls only at 20 µM | hit rate 69% among 1,000;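 active = inhibition of receptor movement into the nucleus at or above a set limit in both runs, with normal cell brightness and cell count; inconclusive = limit reached in only one run, brightness and count normal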;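 also: dexamethasone at 1 µM final in well for 30 min; nuclear minus cytoplasmic GR-EGFP mean intensity difference in channel 2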
# * hit, by the source's call; i = inactive; u = inconclusive; x = no result shown; + = active, no number.
SMILES,bCat nuc transl,MT stabilizer,Rad51 HR inh,Dynein transport,TbHK1 inh,Dynein inh conf
CCC(=O)N1CCN(c2ccc(NC(=O)c3ccc([N+](=O)[O-])o3)cc2)CC1,8,5,9,-4*,-8,+
Cc1ccc(-c2csc3ncnc(Sc4nnc(CN5CCCCCC5=O)o4)c23)cc1,0,19*,-1,-3.8*,-1,+
O=C1C=CC(O)(c2cc(=O)c3c(O)cc(O)cc3o2)C=C1,29,59,-2,-6.7*,-16,+
Cc1ccc(Cn2nnnc2CN2CCC(O)(c3cccnc3)CC2)cc1,0,3,14,-0.61,-3,x
Oc1c(Cl)cc(Cl)c2c1NCCC2,-1,4,x,-4.7*,14,i
O=S(=O)(c1ccc(N2CCC(c3ccc(Cl)cc3)=N2)cc1)N(CCO)CCO,-2,2,-1,0.067,-35,x
O=C1NN(c2ccccc2)C(=O)/C1=C\c1cccn1-c1ccc(Cl)c([N+](=O)[O-])c1,x,2,0,-0.14,-6,x
COc1ccc(/C=N/c2c(-c3ccc(OC)cc3)nc3n2CCS3)cc1,10,6,-2,-0.89,-4,x
COc1ccc(C2C(C#N)=C(N)Oc3c2sc2nc(C)cc(C)c32)cc1 (stereo unspecified),7,6,-10,-3.9*,-22,i
COC(=O)C1=CN(C)C=C(C(=O)OC)C1c1ccccc1Cl,-3,4,6,0.15,1,x
O=C(CCl)N1N=C(c2cccs2)CC1c1ccco1 (stereo unspecified),0,5,3,-4.7*,-14,+
C/C=C/COC(=O)c1[nH]c2c(c1C)C(=O)CC(c1ccc(N(C)C)cc1)C2 (stereo unspecified),1,3,2,-0.34,1,x
O=C(Nc1ccc(N2CCN(C(=O)c3ccc(Cl)cc3)CC2)cc1)c1ccc([N+](=O)[O-])o1,0,6,15,-4.9*,-5,+
Cn1c(=O)c([N+](=O)[O-])c(Cl)c2ccccc21,0,x,-5,-6.3*,-6,+
Cc1nn(C)c(C(=O)Sc2cccc(Cl)c2)c1[N+](=O)[O-],-1,x,2,-3.9*,-16,+
O=C(O)c1ccc(-n2ccnc2)c([N+](=O)[O-])c1,0,5,1,-0.36,0,x
CCOC(=O)c1c(NC(=O)CCl)sc(CN(C)C)c1-c1ccccc1,1,3,5,-5.2*,0,+
Cc1cc(-c2cccs2)c2c(N)c(C(=O)c3ccc4c(c3)OCO4)sc2n1,-1,3,-51,-11,-6,u
CCn1nc(C)cc1C(=O)Sc1cccc(Cl)c1,-1,x,17,-3.5*,-6,+
COc1ccc(-n2c(C)nc3cc(C(=O)O)ccc32)cc1,-1,1,9,2.8,-12,x
Cc1cccc(Cn2ncc(Cl)c(Cl)c2=O)c1,3,2,-15,-4.3*,-5,+
CCn1ncc(C2=NOC(C(=O)Nc3ccc(C)cc3)C2)c1C (stereo unspecified),0,2,-2,0.18,-2,x
COCCCNc1c2c3c(cccc3[nH]c1=O)C(=O)c1ccccc1-2,x,15*,i,-4.9*,-15,+
CCCCn1c(NC(=O)c2ccccc2)c(C#N)c2nc3ccccc3nc21,3,3,x,0.68,-20,x
O=C(Nc1ccc(N2CCCC2)c(Cl)c1)c1ccc([N+](=O)[O-])o1,1,4,-3,-4*,-6,+
SMILES,bCat nuc transl,MT stabilizer,Rad51 HR inh,Dynein transport,TbHK1 inh,Dynein inh conf
O=[N+]([O-])c1ccc(S(=O)(=O)CC(CN2CCCCC2)N2CCCCC2)cc1 (stereo unspecified),1,3,6,-4.1,-6,+
CCCC(=O)N1CCN(c2ccc(NC(=O)c3ccc([N+](=O)[O-])o3)cc2)CC1,2,11,x,-4.1*,-12,+
FC(F)(F)c1nnc2sc(-c3ccccn3)nn12,0,3,-11,-0.08,-1,x
O=C(Cc1cccs1)NCc1cccs1,0,4,2,-0.75,-2,x
O=C(c1cc(N2C(=O)C3C4CCC(C4)C3C2=O)ccc1Cl)N1CCCCCC1 (stereo unspecified),-3,2,-1,-0.26,-2,x
COc1cc(/C=C2\COC/C(=C\c3ccc(O)c(OC)c3)C2=O)ccc1O,-1,x,6,-5.7*,-31,+

# Screens: PubChem, several laboratories
